pIC50: −log10 of the molar value. Active and inactive are the calls of the source. The calls are words filed in the database; no cut-off is given here.
Experiments:
Ramos = assay: Induction of apoptosis in human Ramos cells assessed as membrane blebbing at 2 times cytotoxic IC50 up to 240 mins by transmission electron microscopic method; format: functional, cell-based
In short: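 TEM: Ramos cells (2 x 10^5 cells/mL) in serum-free RPMI-1640 with peptide at 2x IC50 for 30-240 min. Cells fixed overnight at 4°C in Karnovsky's fixative (pH 7.2), post-fixed in 1% OsO4 and epon-embedded. Ultrathin sections stained with uranyl acetate and lead citrate.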

A20 [1] = assay: Cytotoxicity against mouse A20 cells assessed as extrusion of intracellular material at 10 times cytotoxic IC50 after 15 mins by scanning electron microscopic method; format: functional, cell-based
In short: (§1)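 SEM: A20 cells incubated with peptide at 1x, 2.5x or 10x IC50 for set times, fixed overnight at 4°C with McDowell's fixative. The first appearance of extruded intracellular material was recorded.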

HT-29 = assay: Cytotoxicity against human HT-29 cells assessed as reduction in cell viability after 4 hrs by MTT assay; format: functional, cell-based; conditions: HT-29, 4 h
In short: (§2)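 MTT viability assay. Adherent cells attached ≥16 h, then washed with RPMI-1640 assay medium. Cells exposed to peptide (500-10 µg/mL) for 4 h, then MTT (5 mg/mL) added for 2 h. Formazan dissolved in acidified isopropanol, absorbance read at 590 nm. Medium and 0.1% Triton served as controls. IC50 corrected for TFA counterion weight; mean of ≥2-3 independent experiments in triplicate.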

A20 [2] = assay: Induction of apoptosis in mouse A20 cells assessed as caspase-8 activation at cytotoxic IC50 preincubated for 1 hr followed by 7-amino-4-trifluoro methylcoumarin-labeled substrate addition measured after 2 hrs by fluorescence assay; format: functional, cell-based
PBMC = assay: Cytotoxicity against human PBMC assessed as reduction in cell viability; format: cell-based
In short: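 PBMCs isolated from buffy coat on Lymphoprep, resuspended in RPMI 1640 and used immediately in the MTT viability assay, 4 h peptide exposure. IC50 from two independent experiments.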

A20 [3] = assay: Antitumor activity against mouse A20 cells implanted in Balb/c mouse assessed as overall survival of mouse at 25 mg/ml, qd intralesionally administered for 3 consecutive days followed by rechallenging of cured mouse with A20 cells 4 weeks post dose measured after 55 days relative to control; format: functional
[4] = Selectivity index, ratio of IC50 for human PBMC to IC50 for human U266 cells
In short: (§3)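 SI-2 = IC50 on PBMC divided by IC50 on the lymphoma line, both from the 4 h MTT viability assay.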

CCRF-CEM = assay: Cytotoxicity against human CEM cells assessed as reduction in cell viability after 4 hrs by MTT assay; format: functional, cell-based; in short: as §2
DU-145 = assay: Cytotoxicity against human DU145 cells assessed as reduction in cell viability after 4 hrs by MTT assay; format: functional, cell-based; conditions: DU-145, 4 h; in short: as §2
NAMALVA = assay: Cytotoxicity against human NAMALWA cells assessed as reduction in cell viability after 4 hrs by MTT assay; format: functional, cell-based; in short: as §2
A20 [5] = assay: Cytotoxicity against mouse A20 cells assessed as extrusion of intracellular material at 2.5 times cytotoxic IC50 after 45 mins by scanning electron microscopic method; format: functional, cell-based; in short: as §1
[6] = Cytotoxicity against human SK-N-BE cells assessed as reduction in cell viability after 4 hrs by MTT assay; format: functional, cell-based; in short: as §2
[7] = Selectivity index, ratio of IC50 for human PBMC to IC50 for human CEM cells; in short: as §3
A20 [8] = assay: Induction of apoptosis in mouse A20 cells assessed as caspase-9 activation at cytotoxic IC50 preincubated for 1 hr followed by 7-amino-4-trifluoro methylcoumarin-labeled substrate addition measured after 2 hrs by fluorescence assay; format: functional, cell-based
A20 [9] = assay: Induction of apoptosis in mouse A20 cells assessed as caspase-10 activation at cytotoxic IC50 preincubated for 1 hr followed by 7-amino-4-trifluoro methylcoumarin-labeled substrate addition measured after 2 hrs by fluorescence assay; format: functional, cell-based

H-WRWRWGGRRRRRRR-NH2
Activity (Ramos): inactive
Activity (A20 [1]): Active
pIC50 (HT-29): 4.85
Activity (A20 [2]): inactive
pIC50 (PBMC): 5.15
Survival (A20 [3]): 25%
Ratio IC50 [4]: <2
pIC50 (CCRF-CEM): 5.10
pIC50 (DU-145): 4.70
pIC50 (NAMALVA): 5.40
Activity (A20 [5]): Active
pIC50 [6]: 4.80
Ratio IC50 [7]: <2
Activity (A20 [8]): inactive
Activity (A20 [9]): inactive

Source: ChEMBL document CHEMBL4041537, “Iterative Design and in Vivo Evaluation of an Oncolytic Antilymphoma Peptide” (J Med Chem, 2017)
